From ChEMBL document CHEMBL4138132, “Design, synthesis and biological evaluation of substituted aminopyridazin-3(2H)-ones as G0/G1-phase arresting agents with apoptosis-inducing activities” (Eur J Med Chem, 2017)

Legend:
[1] = tested on: SH-SY5Y; experiment: Antiproliferative activity against human SH-SY5Y cells after 48 hrs by MTT assay; assay type: functional
Outline: (§1)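 MTT read-out after 48 h incubation. GI50 taken as the concentration giving 50% growth inhibition relative to untreated controls. Fluorouracil served as positive control.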

[2] = tested on: K562; experiment: Antiproliferative activity against human K562 cells after 48 hrs by MTT assay; assay type: functional; conditions: K562, 48 h; outline: as §1
[3] = Inhibition of PDE4 (unknown origin) using FAM-Cyclic-3',5'-AMP as substrate after 1 hr by fluorescence polarization assay; parameters: species or system Homo sapiens
Outline: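 Each compound was tested at nine concentrations spanning 10^-8 to 10^-4 M, with rolipram as positive control. IC50 was obtained by nonlinear regression of the inhibition curves.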

[4] = tested on: AGS; experiment: Antiproliferative activity against human AGS cells after 48 hrs by MTT assay; assay type: functional; outline: as §1
[5] = tested on: SH-SY5Y; experiment: Cell cycle arrest in human SH-SY5Y cells assessed as accumulation at G0/G1-phase after 48 hrs by propidium iodide staining based flow cytometry; assay type: functional
[6] = tested on: SH-SY5Y; experiment: Induction of apoptosis in human SH-SY5Y cells assessed as necrotic cells at 10 uM after 48 hrs by Annexin V-FITC/propidium iodide staining based flow cytometry (reference value: 5.06%); assay type: functional
Outline: (§2)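 SH-SY5Y cells treated 48 h at 10 or 20 µM, then stained with Annexin V-FITC and propidium iodide and analysed by flow cytometry. Quadrants were scored as live, early apoptotic, late apoptotic and necrotic. DMSO served as control. Values are means of three independent experiments. Significance was tested versus control.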

[7] = tested on: SH-SY5Y; experiment: Cell cycle arrest in human SH-SY5Y cells assessed as accumulation at G0/G1 phase at 5 uM after 48 hrs by propidium iodide staining based flow cytometry (reference value: 47.67 +/- 1.1%); assay type: functional
[8] = tested on: SH-SY5Y; experiment: Induction of apoptosis in human SH-SY5Y cells assessed as live cells at 10 uM after 48 hrs by Annexin V-FITC/propidium iodide staining based flow cytometry (reference value: 89.95%); assay type: functional; outline: as §2
[9] = tested on: SH-SY5Y; experiment: Cell cycle arrest in human SH-SY5Y cells assessed as accumulation at G0/G1 phase at 20 uM after 48 hrs by propidium iodide staining based flow cytometry (reference value: 47.67 +/- 1.1%); assay type: functional
[10] = tested on: SH-SY5Y; experiment: Cell cycle arrest in human SH-SY5Y cells assessed as accumulation at G0/G1 phase at 10 uM after 48 hrs by propidium iodide staining based flow cytometry (reference value: 47.67 +/- 1.1%); assay type: functional
[11] = tested on: SH-SY5Y; experiment: Cell cycle arrest in human SH-SY5Y cells assessed as accumulation at G2/M-phase at 10 uM after 48 hrs by propidium iodide staining based flow cytometry (reference value: 12.13 +/- 0.7%); assay type: functional
[12] = tested on: SH-SY5Y; experiment: Cell cycle arrest in human SH-SY5Y cells assessed as accumulation at S-phase at 5 uM after 48 hrs by propidium iodide staining based flow cytometry (reference value: 40.2 +/- 1.8%); assay type: functional
[13] = tested on: SH-SY5Y; experiment: Induction of apoptosis in human SH-SY5Y cells assessed as early apoptotic cells at 10 uM after 48 hrs by Annexin V-FITC/propidium iodide staining based flow cytometry (reference value: 1.3%); assay type: functional; outline: as §2
[14] = tested on: SH-SY5Y; experiment: Cell cycle arrest in human SH-SY5Y cells assessed as accumulation at S-phase at 20 uM after 48 hrs by propidium iodide staining based flow cytometry (reference value: 40.2 +/- 1.8%); assay type: functional
[15] = tested on: SH-SY5Y; experiment: Induction of apoptosis in human SH-SY5Y cells assessed as increase in late apoptotic cells after 48 hrs by Annexin V-FITC/propidium iodide staining based flow cytometry; assay type: functional, cell-based; outline: as §2
[16] = tested on: SH-SY5Y; experiment: Cell cycle arrest in human SH-SY5Y cells assessed as accumulation at S-phase at 10 uM after 48 hrs by propidium iodide staining based flow cytometry (reference value: 40.2 +/- 1.8%); assay type: functional
[17] = tested on: SH-SY5Y; experiment: Induction of apoptosis in human SH-SY5Y cells assessed as late apoptotic cells at 20 uM after 48 hrs by Annexin V-FITC/propidium iodide staining based flow cytometry (reference value: 3.68%); assay type: functional; outline: as §2
[18] = tested on: SH-SY5Y; experiment: Cell cycle arrest in human SH-SY5Y cells assessed as accumulation at G2/M-phase at 5 uM after 48 hrs by propidium iodide staining based flow cytometry (reference value: 12.13 +/- 0.7%); assay type: functional
[19] = tested on: SH-SY5Y; experiment: Induction of apoptosis in human SH-SY5Y cells assessed as necrotic cells at 20 uM after 48 hrs by Annexin V-FITC/propidium iodide staining based flow cytometry (reference value: 5.06%); assay type: functional; outline: as §2
[20] = tested on: SH-SY5Y; experiment: Cell cycle arrest in human SH-SY5Y cells assessed as accumulation at G2/M-phase at 20 uM after 48 hrs by propidium iodide staining based flow cytometry (reference value: 12.13 +/- 0.7%); assay type: functional
[21] = tested on: SH-SY5Y; experiment: Induction of apoptosis in human SH-SY5Y cells assessed as early apoptotic cells at 20 uM after 48 hrs by Annexin V-FITC/propidium iodide staining based flow cytometry (reference value: 1.3%); assay type: functional; outline: as §2
[22] = tested on: SH-SY5Y; experiment: Induction of apoptosis in human SH-SY5Y cells assessed as live cells at 20 uM after 48 hrs by Annexin V-FITC/propidium iodide staining based flow cytometry (reference value: 89.95%); assay type: functional; outline: as §2
[23] = tested on: SH-SY5Y; experiment: Induction of apoptosis in human SH-SY5Y cells assessed as late apoptotic cells at 10 uM after 48 hrs by Annexin V-FITC/propidium iodide staining based flow cytometry (reference value: 3.68%); assay type: functional; outline: as §2

SMILES | GI50 [1] [µM] | GI50 [2] [µM] | IC50 [3] [µM] | GI50 [4] [µM] | also measured
COc1ccccc1OCCNc1ccc(=O)n(Cc2ccc(OC)c(OC3CCCC3)c2)n1 | > 100 | 28 | > 100 | > 100 | –
COc1ccccc1OCCNc1cnn(Cc2ccc(OC(F)F)c(OC3CCCC3)c2)c(=O)c1Cl | > 100 | > 100 | 39.1 | > 100 | –
COc1ccc(Cn2nc(NCCOc3ccccc3OC)ccc2=O)cc1OC | > 100 | > 100 | 66.9 | > 100 | –
COc1ccc(C2CNC(=O)C2)cc1OC1CCCC1 (stereo not given) [ROLIPRAM] | – | – | 0.5 | – | –
COc1ccccc1OCCNc1ccc(=O)n(Cc2ccc(OC)c(OCC3CC3)c2)n1 | 10.5 | 16.6 | > 100 | 45.8 | –
COc1ccccc1OCCNc1cnn(Cc2ccc(OC)c(-c3cccc(Cl)c3)c2)c(=O)c1Cl | > 100 | > 100 | > 100 | > 100 | –
COc1ccccc1OCCNc1ccc(=O)n(Cc2ccc(OC(F)F)c(OC3CCCC3)c2)n1 | 9.3 | 9.1 | 12.2 | 23.6 | Activity [5]: Dose-dependent effect; Activity [6]: 4.48%; Activity [7]: 53.22%; Activity [8]: 84.34%; Activity [9]: 63.55%; Activity [10]: 62.1%; Activity [11]: 7.74%; Activity [12]: 36.44%; Activity [13]: 3.12%; Activity [14]: 29.58%; Activity [15]: Dose-dependent effect; Activity [16]: 30.16%; Activity [17]: 18.54%; Activity [18]: 10.34%; Activity [19]: 8.18%; Activity [20]: 6.87%; Activity [21]: 8.82%; Activity [22]: 64.46%; Activity [23]: 8.05%
COc1ccccc1OCCNc1ccc(=O)n(Cc2ccc(OC(F)F)c(OCC3CC3)c2)n1 | 6.3 | 60.9 | 15.3 | 24.4 | Activity [5]: Dose-dependent effect; Activity [6]: 4.6%; Activity [7]: 52.15%; Activity [8]: 85.22%; Activity [9]: 62.61%; Activity [10]: 55.6%; Activity [11]: 10.59%; Activity [12]: 34.87%; Activity [13]: 2.74%; Activity [14]: 22.75%; Activity [15]: Dose-dependent effect; Activity [16]: 33.81%; Activity [17]: 10.62%; Activity [18]: 12.98%; Activity [19]: 6.69%; Activity [20]: 14.64%; Activity [21]: 4.16%; Activity [22]: 78.53%; Activity [23]: 7.43%
COc1ccccc1OCCNc1cnn(Cc2ccc(OC(F)F)c(OCC3CC3)c2)c(=O)c1Cl | > 100 | 67.6 | > 100 | > 100 | –
COc1ccc(Cn2nc(NCCOc3ccccc3OC)ccc2=O)cc1Br | > 100 | > 100 | 44 | > 100 | –
COc1ccc(Cn2ncc(NCCOc3ccccc3OC)c(Cl)c2=O)cc1OC | 33.1 | > 100 | 73 | > 100 | –
COc1ccccc1OCCNc1cnn(Cc2ccc(OC)c(OC3CCCC3)c2)c(=O)c1Cl | 23.3 | > 100 | 21.5 | > 100 | –
O=c1[nH]cc(F)c(=O)[nH]1 [FLUOROURACIL] | 11.9 | 18.5 | – | 24.6 | –
COc1ccccc1OCCNc1cnn(Cc2ccc(OC)c(OCC3CC3)c2)c(=O)c1Cl | 37.9 | > 100 | 45.2 | > 100 | –
